Laboratory results taken from ChEMBL document CHEMBL3739352, “Anticonvulsant activity, crystal structures, and preliminary safety evaluation of N-trans-cinnamoyl derivatives of selected (un)modified aminoalkanols” (Eur J Med Chem, 2016).
The source made the active and inactive calls. No cut-off for these calls is given here.

What was measured:
Salmonella typhimurium [1] = assay: Mutagenicity in Salmonella typhimurium TA100 assessed as number of revertants at 1000 ug/plate by Ames test (reference value: 77 +/-4); type: toxicity, organism-based; settings: salmonella enterica subsp. enterica serovar typhimurium
Outline: (§1)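 Salmonella TA100 preincubation Ames assay: overnight-type 12 h broth culture at 37 °C, compound in DMSO at final 4–1000 per plate, top agar with trace histidine, glucose minimal agar, 48 h at 37 °C. Revertant colonies per plate were counted, with a DMSO negative control and a sodium azide positive control. Three independent repetitions were run.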

Mus musculus [2] = assay: Neurotoxicity in albino Carworth Farms No.1 mouse at 100 mg/kg, ip after 4 hrs by rotarod test; type: toxicity, organism-based; settings: in vivo
Outline: (§2)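 Mice (albino Carworth Farms No.1) were dosed i.p. at 30, 100 or 300 mg/kg in 0.5% methylcellulose. They were tested 0.5 and 4 h later on a 1-inch knurled rod rotating at 6 rpm. Neurotoxicity was scored if a mouse could not stay on the rod for at least 1 min in each of three trials. Results are given as animals toxic/animals tested, with deaths noted.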

Salmonella typhimurium [3] = assay: Mutagenicity in Salmonella typhimurium TA1535 assessed assessed as mutagenic index at 100 ug/plate by Ames test; type: toxicity, organism-based; settings: salmonella enterica subsp. enterica serovar typhimurium
Salmonella typhimurium [4] = assay: Mutagenicity in Salmonella typhimurium TA98 assessed as number of revertants at 20 ug/plate by Ames test (reference value: 23 +/- 3); type: toxicity, organism-based; settings: salmonella enterica subsp. enterica serovar typhimurium
Salmonella typhimurium [5] = assay: Mutagenicity in Salmonella typhimurium TA98 assessed as number of revertants at 100 ug/plate by Ames test (reference value: 23 +/- 3); type: toxicity, organism-based; settings: salmonella enterica subsp. enterica serovar typhimurium
Salmonella typhimurium [6] = assay: Mutagenicity in Salmonella typhimurium TA98 assessed as mutagenic index at 100 ug/plate by Ames test; type: toxicity, organism-based; settings: salmonella enterica subsp. enterica serovar typhimurium
Mus musculus [7] = assay: Anticonvulsant activity in albino Carworth Farms No.1 mouse assessed as protection against subcutaneous dosed pentetrazol-induced seizures at 100 mg/kg, ip after 4 hrs; type: functional, organism-based
Outline: (§3)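 Mouse i.p. screen in Carworth Farms No.1 albino mice at 30, 100 or 300 mg/kg in 0.5% methylcellulose. Testing was at 0.5 and 4 h after injection, by maximal electroshock or by subcutaneous pentetrazol challenge. Scoring was number protected / number used.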

Salmonella typhimurium [8] = assay: Mutagenicity in Salmonella typhimurium TA98 assessed as number of revertants at 4 ug/plate by Ames test (reference value: 23 +/- 3); type: toxicity, organism-based; settings: salmonella enterica subsp. enterica serovar typhimurium
Mus musculus [9] = assay: Neurotoxicity in albino Carworth Farms No.1 mouse at 300 mg/kg, ip after 0.5 hrs by rotarod test; type: toxicity, organism-based; settings: in vivo; outline: as §2
Mus musculus [10] = assay: Anticonvulsant activity in albino Carworth Farms No.1 mouse assessed as protection against subcutaneous dosed pentetrazol-induced seizures at 300 mg/kg, ip after 0.5 hrs; type: functional, organism-based; outline: as §3
Mus musculus [11] = assay: Anticonvulsant activity in albino Carworth Farms No.1 mouse assessed as protection against subcutaneous dosed pentetrazol-induced seizures at 100 mg/kg, ip after 0.5 hrs; type: functional, organism-based; outline: as §3
[12] = Lipophilicity of the compound using 90% methanol in water at 1 mg/ml by RT-TLC analysis; type: physicochemical; settings: buffer
Outline: (§4)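 Reversed-phase TLC with a methanol–water mobile phase at the stated methanol content (v/v). Compounds were spotted from 1 mg/mL methanol solutions after 1 h chamber saturation and located under UV light. Rf was measured and RM = log(1/Rf − 1) calculated.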

Salmonella typhimurium [13] = assay: Mutagenicity in Salmonella typhimurium TA98 assessed as number of revertants at 1000 ug/plate by Ames test (reference value: 23 +/- 3); type: toxicity, organism-based; settings: salmonella enterica subsp. enterica serovar typhimurium
Mus musculus [14] = assay: Anticonvulsant activity in albino Carworth Farms No.1 mouse assessed as protection against subcutaneous dosed pentetrazol-induced seizures at 30 mg/kg, ip after 4 hrs; type: functional, organism-based; outline: as §3
[15] = Lipophilicity of the compound using 65% methanol in water at 1 mg/ml by RT-TLC analysis; type: physicochemical; settings: buffer; outline: as §4
Salmonella typhimurium [16] = assay: Mutagenicity in Salmonella typhimurium TA100 assessed as number of revertants at 4 ug/plate by Ames test (reference value: 77 +/-4); type: toxicity, organism-based; settings: salmonella enterica subsp. enterica serovar typhimurium; outline: as §1
Salmonella typhimurium [17] = assay: Mutagenicity in Salmonella typhimurium TA100 assessed as assessed as mutagenic index at 1000 ug/plate by Ames test; type: toxicity, organism-based; settings: salmonella enterica subsp. enterica serovar typhimurium
Outline: (§5)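 Ames preincubation test. Strain culture was grown 12 h at 37 °C in nutrient broth, then mixed with compound in DMSO (final 4, 20, 100, 500, 1000 per plate) and buffer in top agar with trace histidine. This was plated on glucose minimal agar for 48 h at 37 °C. Mutagenic index = revertants with compound / DMSO control revertants, from three independent repeats.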

Salmonella typhimurium [18] = assay: Mutagenicity in Salmonella typhimurium TA100 assessed as number of revertants at 100 ug/plate by Ames test (reference value: 77 +/-4); type: toxicity, organism-based; settings: salmonella enterica subsp. enterica serovar typhimurium; outline: as §1
Salmonella typhimurium [19] = assay: Mutagenicity in Salmonella typhimurium TA98 assessed as mutagenic index at 1000 ug/plate by Ames test; type: toxicity, organism-based; settings: salmonella enterica subsp. enterica serovar typhimurium
[20] = Lipophilicity of the compound at 1 mg/ml by RT-TLC analysis relative to 0% methanol; type: physicochemical; settings: methanol/water
Outline: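 Reversed-phase TLC used methanol–water mobile phases of 95–65% methanol. Compounds were applied from 1 mg/mL methanol solutions after 1 h chamber saturation, with UV detection. RM = log(1/Rf − 1) was calculated at each methanol level and extrapolated linearly (RM = RM0 + bC) to 0% methanol to give RM0.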

Mus musculus [21] = assay: Anticonvulsant activity in albino Carworth Farms No.1 mouse assessed as protection against maximal electroshock-induced seizures at 300 mg/kg, ip after 4 hrs; type: functional, organism-based; outline: as §3
Salmonella typhimurium [22] = assay: Mutagenicity in Salmonella typhimurium TA1535 assessed as number of revertants at 20 ug/plate by Ames test (reference value: 10 +/- 3); type: toxicity, organism-based; settings: salmonella enterica subsp. enterica serovar typhimurium
Mus musculus [23] = assay: Anticonvulsant activity in albino Carworth Farms No.1 mouse assessed as protection against maximal electroshock-induced seizures at 30 mg/kg, ip after 4 hrs; type: functional, organism-based; outline: as §3
Salmonella typhimurium [24] = assay: Mutagenicity in Salmonella typhimurium TA98 assessed as mutagenic index at 4 ug/plate by Ames test; type: toxicity, organism-based; settings: salmonella enterica subsp. enterica serovar typhimurium
Salmonella typhimurium [25] = assay: Mutagenicity in Salmonella typhimurium TA1535 assessed as assessed as mutagenic index at 4 ug/plate by Ames test; type: toxicity, organism-based; settings: salmonella enterica subsp. enterica serovar typhimurium; outline: as §5
Salmonella typhimurium [26] = assay: Mutagenicity in Salmonella typhimurium TA100 assessed as mutagenic index at 100 ug/plate by Ames test; type: toxicity, organism-based; settings: salmonella enterica subsp. enterica serovar typhimurium; outline: as §5
Salmonella typhimurium [27] = assay: Mutagenicity in Salmonella typhimurium TA98 assessed as mutagenic index at 20 ug/plate by Ames test; type: toxicity, organism-based; settings: salmonella enterica subsp. enterica serovar typhimurium
Mus musculus [28] = assay: Neurotoxicity in albino Carworth Farms No.1 mouse at 300 mg/kg, ip after 4 hrs by rotarod test; type: toxicity, organism-based; settings: in vivo; outline: as §2
[29] = Lipophilicity of the compound using 75% methanol in water at 1 mg/ml by RT-TLC analysis; type: physicochemical; settings: buffer; outline: as §4
Mus musculus [30] = assay: Anticonvulsant activity in albino Carworth Farms No.1 mouse assessed as protection against maximal electroshock-induced seizures at 100 mg/kg, ip after 4 hrs; type: functional, organism-based; outline: as §3
Salmonella typhimurium [31] = assay: Mutagenicity in Salmonella typhimurium TA1535 assessed as number of revertants at 1000 ug/plate by Ames test (reference value: 10 +/- 3); type: toxicity, organism-based; settings: salmonella enterica subsp. enterica serovar typhimurium
Salmonella typhimurium [32] = assay: Mutagenicity in Salmonella typhimurium TA100 assessed as number of revertants at 500 ug/plate by Ames test (reference value: 77 +/-4); type: toxicity, organism-based; settings: salmonella enterica subsp. enterica serovar typhimurium; outline: as §1
Salmonella typhimurium [33] = assay: Mutagenicity in Salmonella typhimurium TA100 assessed as mutagenic index at 500 ug/plate by Ames test; type: toxicity, organism-based; settings: salmonella enterica subsp. enterica serovar typhimurium; outline: as §5
Salmonella typhimurium [34] = assay: Mutagenicity in Salmonella typhimurium TA98 assessed as number of revertants at 500 ug/plate by Ames test (reference value: 23 +/- 3); type: toxicity, organism-based; settings: salmonella enterica subsp. enterica serovar typhimurium

In the case of O=C(/C=C/c1ccccc1)N[C@H]1CCCC[C@@H]1O (racemic), the Activity (Salmonella typhimurium [1]) is reported as 70, the Activity (Mus musculus [2]) is reported as “Non-toxic” and the Activity_index (Salmonella typhimurium [3]) is reported as 0.6. The Activity (Salmonella typhimurium [4]) was 21, the Activity (Salmonella typhimurium [5]) was 20 and the Activity_index (Salmonella typhimurium [6]) was 0.9. The Activity (Mus musculus [7]) was “inactive”, the Activity (Salmonella typhimurium [8]) was 22 and the Activity (Mus musculus [9]) was “Toxic”. The Activity (Mus musculus [10]) was “inactive”, the Activity (Mus musculus [11]) was “inactive” and the Rm [12] was -0.43. The Activity (Salmonella typhimurium [13]) was 18, the Activity (Mus musculus [14]) was “inactive” and the Rm [15] was 0.33. The Activity (Salmonella typhimurium [16]) was 71, the Activity_index (Salmonella typhimurium [17]) was 0.9 and the Activity (Salmonella typhimurium [18]) was 72. For the same molecule, the Activity_index (Salmonella typhimurium [19]) was 0.8, the Rm [20] was 2.054 and the Activity (Mus musculus [21]) was “inactive”. For the same molecule, the Activity (Salmonella typhimurium [22]) was 14, the Activity (Mus musculus [23]) was “inactive” and the Activity_index (Salmonella typhimurium [24]) was 1. For the same molecule, the Activity_index (Salmonella typhimurium [25]) was 0.5, the Activity_index (Salmonella typhimurium [26]) was 0.9 and the Activity_index (Salmonella typhimurium [27]) was 0.9. The Activity (Mus musculus [28]) was “Toxic”, the Rm [29] was -0.09 and the Activity (Mus musculus [30]) was “inactive”. For the same molecule, the Activity (Salmonella typhimurium [31]) was 6, the Activity (Salmonella typhimurium [32]) was 73 and the Activity_index (Salmonella typhimurium [33]) was 1. It also gave an Activity (Salmonella typhimurium [34]) of 19.
With CCC(CO)NC(=O)/C=C/c1ccccc1 (racemic) the Activity (Salmonella typhimurium [1]) was 64, the Activity (Mus musculus [2]) was “Non-toxic” and the Activity_index (Salmonella typhimurium [3]) was 1.4. The Activity (Salmonella typhimurium [4]) was 24, the Activity (Salmonella typhimurium [5]) was 22 and the Activity_index (Salmonella typhimurium [6]) was 1. The Activity (Mus musculus [7]) was “inactive”, the Activity (Salmonella typhimurium [8]) was 21 and the Activity (Mus musculus [9]) was “Non-toxic”. The Activity (Mus musculus [10]) was “Active”, the Activity (Mus musculus [11]) was “inactive” and the Rm [12] was -0.55. The Activity (Salmonella typhimurium [13]) was 19, the Activity (Mus musculus [14]) was “inactive” and the Rm [15] was 0.25. It also gave an Activity (Salmonella typhimurium [16]) of 68, an Activity_index (Salmonella typhimurium [17]) of 0.8 and an Activity (Salmonella typhimurium [18]) of 64. The Activity_index (Salmonella typhimurium [19]) was 0.8, the Rm [20] was 2.093 and the Activity (Mus musculus [21]) was “inactive”. The Activity (Salmonella typhimurium [22]) was 5, the Activity (Mus musculus [23]) was “inactive” and the Activity_index (Salmonella typhimurium [24]) was 0.9. For the same molecule, the Activity_index (Salmonella typhimurium [25]) was 1.1, the Activity_index (Salmonella typhimurium [26]) was 0.8 and the Activity_index (Salmonella typhimurium [27]) was 1. For the same molecule, the Activity (Mus musculus [28]) was “Non-toxic”, the Rm [29] was -0.19 and the Activity (Mus musculus [30]) was “inactive”. The Activity (Salmonella typhimurium [31]) was 13, the Activity (Salmonella typhimurium [32]) was 72 and the Activity_index (Salmonella typhimurium [33]) was 0.9. The Activity (Salmonella typhimurium [34]) was 21.
